Reference: ChEMBL document CHEMBL3603779, “Identification and Optimization of Benzimidazole Sulfonamides as Orally Bioavailable Sphingosine 1-Phosphate Receptor 1 Antagonists with in Vivo Activity” (J Med Chem, 2015)

Target: Sphingosine 1-phosphate receptor 1 (Homo sapiens, UniProt P21453)
Assay: Antagonist activity against human S1P1 receptor expressed in human U2OS cells co-expressing GFP assessed as inhibition of S1P-induced receptor translocation
Format: cell-based
Details: not given
Summary of the method: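 Cellular S1P1 translocation (internalization) assay with antagonist; EC50 reported as mean of at least three separate determinations ± standard deviation.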

Sphingosine 1-phosphate receptor 1, sequence (P21453 whole entry): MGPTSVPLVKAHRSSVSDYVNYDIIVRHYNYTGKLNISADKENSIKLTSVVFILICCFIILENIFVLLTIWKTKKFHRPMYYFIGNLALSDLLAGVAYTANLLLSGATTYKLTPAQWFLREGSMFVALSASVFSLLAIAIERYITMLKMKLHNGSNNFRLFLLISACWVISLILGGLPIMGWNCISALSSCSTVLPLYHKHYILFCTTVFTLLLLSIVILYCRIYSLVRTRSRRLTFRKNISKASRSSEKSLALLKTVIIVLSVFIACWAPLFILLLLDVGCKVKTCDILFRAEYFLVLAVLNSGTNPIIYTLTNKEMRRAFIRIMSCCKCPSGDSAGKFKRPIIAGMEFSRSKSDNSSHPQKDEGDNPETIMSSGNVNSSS

Structure (SMILES)	EC50 [nM]
CCn1c(C(C)NS(=O)(=O)c2ccc(Cl)cc2)nc2cccnc21 (centres undefined)	2340
CCn1c(C(C)NS(=O)(=O)c2ccc(Cl)cc2)nc2ncccc21 (centres undefined)	310
CCn1c([C@@H](C)NS(=O)(=O)c2cnn(C(C)C)c2C)nc2ccc(C(F)(F)F)cc21	1100
CCn1c([C@@H](C)NS(=O)(=O)c2ccc(NC(C)=O)c(C)c2)nc2ccc(C(F)(F)F)cc21	12400
CCn1ncc(S(=O)(=O)N[C@H](C)c2nc3ccc(C(F)(F)F)cc3n2CC)c1C	430
CCn1c([C@@H](C)NS(=O)(=O)c2ccc(Cl)cc2)nc2ccc(CN(C)C)cc21	23500
CCn1c([C@@H](C)NS(=O)(=O)c2cnc(NC(C)=O)s2)nc2ccc(C(F)(F)F)cc21	2200
CCn1c([C@@H](C)NS(=O)(=O)c2ccc(Cl)cc2)nc2cc(CO)ccc21	180
CCCn1ncc(S(=O)(=O)N[C@H](C)c2nc3ccc(C(F)(F)F)cc3n2CC)c1C	800
CCCn1cc(S(=O)(=O)N[C@H](C)c2nc3ccc(C(F)(F)F)cc3n2CC)c(C)n1	420
CCn1c([C@@H](C)NS(=O)(=O)c2ccc(Cl)cc2)nc2ccc(OC)cc21	9
CCn1c([C@@H](C)NS(=O)(=O)c2ccc(Cl)cc2)nc2cc(C#N)ccc21	130
CCn1c([C@@H](C)NS(=O)(=O)c2ccccc2)nc2ccc(C(F)(F)F)cc21	8
CCn1c([C@@H](C)NS(=O)(=O)C2CCCC2)nc2ccc(C(F)(F)F)cc21	1800
CCn1c([C@@H](C)NS(=O)(=O)c2cccc(Cl)c2)nc2ccc(C(F)(F)F)cc21	27
CCn1c([C@@H](C)NS(=O)(=O)c2cnc(C)n2C)nc2ccc(C(F)(F)F)cc21	650
CCn1c([C@@H](C)NS(=O)(=O)c2c(F)cc(F)cc2F)nc2ccc(C(F)(F)F)cc21	240
CCn1c([C@@H](C)NS(=O)(=O)c2ccc(Cl)cc2)nc2ccc(S(C)(=O)=O)cc21	1840
CCn1c([C@@H](C)NS(=O)(=O)c2ccc(Cl)cc2)nc2cc(F)c(Cl)cc21	1

Further compounds by falling EC50, results first:

EC50 [nM]	Structure (SMILES)
9200	CCn1c([C@@H](C)NS(=O)(=O)c2ccccn2)nc2ccc(C(F)(F)F)cc21
9000	CCn1c([C@@H](C)NS(=O)(=O)C2CC2)nc2ccc(C(F)(F)F)cc21
4000	CCn1c([C@@H](C)NS(=O)(=O)c2cn(C)c(C)n2)nc2ccc(C(F)(F)F)cc21
2420	CCn1c([C@@H](C)NS(=O)(=O)c2ccc(Cl)cc2)nc2cc(N3CCOCC3)ccc21
800	CCn1c([C@@H](C)NS(=O)(=O)c2ccc(Cl)cc2)nc2cccc(Cl)c21
590	CCn1cc(S(=O)(=O)N[C@H](C)c2nc3ccc(C(F)(F)F)cc3n2CC)cn1
190	CCn1c([C@@H](C)NS(=O)(=O)c2ccc(Cl)cc2)nc2cc(C(N)=O)ccc21
57	CCn1c([C@@H](C)NS(=O)(=O)c2cccc(C#N)c2)nc2ccc(C(F)(F)F)cc21
24	CCn1c([C@@H](C)NS(=O)(=O)c2ccc(C)cc2)nc2ccc(C(F)(F)F)cc21
12	CCn1c([C@@H](C)NS(=O)(=O)c2ccc(C#N)cc2)nc2ccc(C(F)(F)F)cc21
5	CCn1c([C@@H](C)NS(=O)(=O)c2ccc(Cl)cc2)nc2ccc(CO)cc21

Tested on: not listed separately
Assay: Intrinsic clearance in human liver microsomes pre-incubated at 37 degC for 5 mins before NADPH addition by LCMS/MS method
Format: ADME
Details: read-out: CLH

Structure (SMILES)	microsomal CLint [µL/min/mg]
CCn1c(C(C)NS(=O)(=O)c2ccc(Cl)cc2)nc2cccnc21 (centres undefined)	94
CCn1c(C(C)NS(=O)(=O)c2ccc(Cl)cc2)nc2ncccc21 (centres undefined)	15
CCn1c([C@@H](C)NS(=O)(=O)c2cnn(C(C)C)c2C)nc2ccc(C(F)(F)F)cc21	> 100
CCn1c([C@@H](C)NS(=O)(=O)c2ccc(NC(C)=O)c(C)c2)nc2ccc(C(F)(F)F)cc21	> 100
CCn1ncc(S(=O)(=O)N[C@H](C)c2nc3ccc(C(F)(F)F)cc3n2CC)c1C	> 100
CCn1c([C@@H](C)NS(=O)(=O)c2ccc(Cl)cc2)nc2ccc(CN(C)C)cc21	30
CCn1c([C@@H](C)NS(=O)(=O)c2cnc(NC(C)=O)s2)nc2ccc(C(F)(F)F)cc21	15
CCn1c([C@@H](C)NS(=O)(=O)c2ccc(Cl)cc2)nc2cc(CO)ccc21	88
CCCn1ncc(S(=O)(=O)N[C@H](C)c2nc3ccc(C(F)(F)F)cc3n2CC)c1C	> 100
CCCn1cc(S(=O)(=O)N[C@H](C)c2nc3ccc(C(F)(F)F)cc3n2CC)c(C)n1	> 100
CCn1c([C@@H](C)NS(=O)(=O)c2ccc(Cl)cc2)nc2ccc(OC)cc21	> 100
CCn1c([C@@H](C)NS(=O)(=O)c2ccc(Cl)cc2)nc2cc(C#N)ccc21	71
CCn1c([C@@H](C)NS(=O)(=O)c2ccccc2)nc2ccc(C(F)(F)F)cc21	14
CCn1c([C@@H](C)NS(=O)(=O)c2cccc(Cl)c2)nc2ccc(C(F)(F)F)cc21	> 100
CCn1c([C@@H](C)NS(=O)(=O)c2cnc(C)n2C)nc2ccc(C(F)(F)F)cc21	58
CCn1c([C@@H](C)NS(=O)(=O)c2c(F)cc(F)cc2F)nc2ccc(C(F)(F)F)cc21	19
CCn1c([C@@H](C)NS(=O)(=O)c2ccc(Cl)cc2)nc2ccc(S(C)(=O)=O)cc21	< 5
CCn1c([C@@H](C)NS(=O)(=O)c2ccc(Cl)cc2)nc2cc(F)c(Cl)cc21	> 100

The remaining lines, values ahead:

microsomal CLint [µL/min/mg]	Structure (SMILES)
< 3	CCn1c([C@@H](C)NS(=O)(=O)c2ccccn2)nc2ccc(C(F)(F)F)cc21
< 3	CCn1c([C@@H](C)NS(=O)(=O)C2CC2)nc2ccc(C(F)(F)F)cc21
43	CCn1c([C@@H](C)NS(=O)(=O)c2cn(C)c(C)n2)nc2ccc(C(F)(F)F)cc21
45	CCn1c([C@@H](C)NS(=O)(=O)c2ccc(Cl)cc2)nc2cc(N3CCOCC3)ccc21
> 100	CCn1c([C@@H](C)NS(=O)(=O)c2ccc(Cl)cc2)nc2cccc(Cl)c21
95	CCn1cc(S(=O)(=O)N[C@H](C)c2nc3ccc(C(F)(F)F)cc3n2CC)cn1
< 5	CCn1c([C@@H](C)NS(=O)(=O)c2ccc(Cl)cc2)nc2cc(C(N)=O)ccc21
> 100	CCn1c([C@@H](C)NS(=O)(=O)c2cccc(C#N)c2)nc2ccc(C(F)(F)F)cc21
> 100	CCn1c([C@@H](C)NS(=O)(=O)c2ccc(C)cc2)nc2ccc(C(F)(F)F)cc21
34	CCn1c([C@@H](C)NS(=O)(=O)c2ccc(C#N)cc2)nc2ccc(C(F)(F)F)cc21
84	CCn1c([C@@H](C)NS(=O)(=O)c2ccc(Cl)cc2)nc2ccc(CO)cc21
